In the M2OR odorant receptor database:

Legend:
Conditions in all cases: stereoisomer not certain
[1] = target: T1, OR10A3 (Homo sapiens) (UniProt P58181)
T1 sequence (whole entry): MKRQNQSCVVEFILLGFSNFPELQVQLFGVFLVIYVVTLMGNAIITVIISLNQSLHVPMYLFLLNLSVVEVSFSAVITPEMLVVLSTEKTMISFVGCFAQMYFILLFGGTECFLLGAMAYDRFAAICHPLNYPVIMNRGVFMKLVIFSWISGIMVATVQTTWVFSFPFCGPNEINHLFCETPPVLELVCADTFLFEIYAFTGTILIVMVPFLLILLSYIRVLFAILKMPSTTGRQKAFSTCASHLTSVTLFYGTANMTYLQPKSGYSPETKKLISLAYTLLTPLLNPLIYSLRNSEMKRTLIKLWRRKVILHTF
Method in brief: (§1)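 Transient luciferase assays in mammalian cell lines were common, though methods varied by source. The values come from published papers and their supplementary material, with extra details from the original authors when needed. Responsive refers to a measured signal the original authors judged statistically different from baseline, and non-responsive (inactive) to the remainder.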

[2] = target: T2, OR10A4 (Homo sapiens) (UniProt Q9H209)
T2 sequence (whole entry): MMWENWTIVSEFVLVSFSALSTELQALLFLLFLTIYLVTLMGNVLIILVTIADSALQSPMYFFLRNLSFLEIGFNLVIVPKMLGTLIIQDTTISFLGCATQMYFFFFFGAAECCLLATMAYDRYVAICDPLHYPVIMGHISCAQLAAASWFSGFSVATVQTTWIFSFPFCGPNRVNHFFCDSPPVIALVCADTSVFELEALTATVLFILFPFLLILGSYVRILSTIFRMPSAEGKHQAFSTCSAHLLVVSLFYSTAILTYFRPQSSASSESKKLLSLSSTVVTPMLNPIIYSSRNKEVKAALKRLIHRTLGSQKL
Method in brief: as §1

[3] = target: T3, OR10A5 (Homo sapiens) (UniProt Q9H207)
T3 sequence (whole entry): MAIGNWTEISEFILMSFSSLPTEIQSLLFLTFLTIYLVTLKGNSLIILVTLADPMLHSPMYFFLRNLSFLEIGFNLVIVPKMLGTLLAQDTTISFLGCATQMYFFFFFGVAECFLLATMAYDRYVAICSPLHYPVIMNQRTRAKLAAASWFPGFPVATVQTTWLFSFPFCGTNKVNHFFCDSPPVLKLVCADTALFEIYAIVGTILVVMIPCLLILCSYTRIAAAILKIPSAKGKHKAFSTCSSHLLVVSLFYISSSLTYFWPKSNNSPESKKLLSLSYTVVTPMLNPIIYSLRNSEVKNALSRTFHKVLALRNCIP
Method in brief: as §1

[4] = target: T4, OR10A6 (Homo sapiens) (UniProt Q8NH74)
T4 sequence (whole entry): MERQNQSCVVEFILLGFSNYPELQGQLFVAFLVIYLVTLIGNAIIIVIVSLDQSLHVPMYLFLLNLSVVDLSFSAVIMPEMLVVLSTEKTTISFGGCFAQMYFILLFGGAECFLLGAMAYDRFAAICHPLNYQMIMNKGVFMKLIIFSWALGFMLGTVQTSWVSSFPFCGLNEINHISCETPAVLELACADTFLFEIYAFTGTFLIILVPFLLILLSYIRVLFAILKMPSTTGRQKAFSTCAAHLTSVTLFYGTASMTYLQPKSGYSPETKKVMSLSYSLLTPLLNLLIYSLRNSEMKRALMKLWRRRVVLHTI
Method in brief: as §1

[5] = target: T5, OR10A7 (Homo sapiens) (UniProt Q8NGE5)
T5 sequence (whole entry): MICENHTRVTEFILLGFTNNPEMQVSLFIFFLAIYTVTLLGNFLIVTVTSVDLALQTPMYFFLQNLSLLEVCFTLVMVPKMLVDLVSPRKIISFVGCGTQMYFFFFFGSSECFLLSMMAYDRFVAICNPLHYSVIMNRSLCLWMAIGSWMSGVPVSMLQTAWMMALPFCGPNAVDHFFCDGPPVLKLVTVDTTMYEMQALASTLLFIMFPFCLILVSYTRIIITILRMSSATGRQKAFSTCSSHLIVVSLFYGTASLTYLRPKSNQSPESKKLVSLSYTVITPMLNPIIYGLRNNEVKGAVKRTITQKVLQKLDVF
Method in brief: as §1

[6] = target: T6, OR10AD1 (Homo sapiens) (UniProt Q8NGE0)
T6 sequence (whole entry): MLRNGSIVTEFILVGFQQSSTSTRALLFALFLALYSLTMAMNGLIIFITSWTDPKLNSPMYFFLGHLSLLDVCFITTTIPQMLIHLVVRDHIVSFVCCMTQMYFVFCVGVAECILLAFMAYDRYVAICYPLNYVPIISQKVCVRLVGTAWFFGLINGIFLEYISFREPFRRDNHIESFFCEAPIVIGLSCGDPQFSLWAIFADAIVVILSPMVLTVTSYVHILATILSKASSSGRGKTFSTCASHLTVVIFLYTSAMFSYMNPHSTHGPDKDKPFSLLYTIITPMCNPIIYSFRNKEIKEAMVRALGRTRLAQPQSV
Method in brief: as §1

[7] = target: T7, OR10AG1 (Homo sapiens) (UniProt Q8NH19)
T7 sequence (whole entry): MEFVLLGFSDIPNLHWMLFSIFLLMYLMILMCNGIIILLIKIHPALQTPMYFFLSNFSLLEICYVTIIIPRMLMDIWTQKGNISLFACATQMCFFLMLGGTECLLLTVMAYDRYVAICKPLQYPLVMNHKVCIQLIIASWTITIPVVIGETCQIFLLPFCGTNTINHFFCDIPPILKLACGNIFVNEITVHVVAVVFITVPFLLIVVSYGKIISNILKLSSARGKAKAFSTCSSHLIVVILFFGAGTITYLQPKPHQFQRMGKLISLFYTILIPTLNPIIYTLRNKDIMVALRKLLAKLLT
Method in brief: as §1

[8] = target: T8, OR10C1 (Homo sapiens) (UniProt Q96KK4)
T8 sequence (whole entry): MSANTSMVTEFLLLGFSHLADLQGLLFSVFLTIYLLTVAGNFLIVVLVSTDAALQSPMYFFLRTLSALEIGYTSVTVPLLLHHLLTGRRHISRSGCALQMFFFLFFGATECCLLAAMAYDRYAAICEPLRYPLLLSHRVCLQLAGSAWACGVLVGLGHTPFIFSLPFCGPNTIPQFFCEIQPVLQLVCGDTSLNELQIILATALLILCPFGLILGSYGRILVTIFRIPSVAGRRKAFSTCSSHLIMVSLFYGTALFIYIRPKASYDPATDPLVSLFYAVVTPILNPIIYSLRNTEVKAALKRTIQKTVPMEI
Method in brief: as §1

[9] = target: T9, OR10D3 (Homo sapiens) (UniProt Q8NH80)
T9 sequence (whole entry): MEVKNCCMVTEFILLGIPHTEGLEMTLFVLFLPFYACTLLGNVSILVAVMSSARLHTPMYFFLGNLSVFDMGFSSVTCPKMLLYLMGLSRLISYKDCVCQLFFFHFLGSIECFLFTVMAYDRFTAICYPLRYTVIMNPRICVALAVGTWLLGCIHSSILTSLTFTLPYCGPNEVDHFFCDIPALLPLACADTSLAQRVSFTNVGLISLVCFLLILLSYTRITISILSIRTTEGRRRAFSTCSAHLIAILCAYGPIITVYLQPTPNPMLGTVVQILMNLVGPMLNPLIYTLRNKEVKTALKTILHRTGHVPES
Method in brief: as §1

Measured: odorant receptor agonist call;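 note: active if original authors judged signal statistically different from baseline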

CCCC(S)CCOC(C)=O (centres undefined)
inactive: all assays above
